In brackets after ≈: the same amount, converted by molar mass. Activity calls are given as the source filed them. The rule behind the calls is not given here.
Experiments:
[1] = test system: Escherichia coli; experiment: Antibacterial activity against ESBL-producing Escherichia coli ATCC 35218 strains 15 1 to 3 assessed as reduction in bacterial growth incubated for 18 to 20 hrs by CLSI based microdilution method; format: functional; settings: time 18-20 hrs
Procedure, shortened: (§1)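 CLSI broth microdilution. Compounds in DMSO (levofloxacin and meropenem in water), serial twofold dilutions in broth, 64 to 0.008 μg/mL. […] Results reported as MIC ranges across strains.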

[2] = test system: Staphylococcus epidermidis; experiment: Antibacterial activity against methicillin-sensitive Staphylococcus epidermidis strains 15 1 to 4 assessed as reduction in bacterial growth incubated for 18 to 20 hrs by CLSI based microdilution method; format: functional; settings: time 18-20 hrs
Procedure, shortened: (§2)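 Broth microdilution per CLSI. Compounds dissolved in DMSO (levofloxacin and meropenem in water) as 64 μg/mL stock, then serial twofold dilutions in broth giving 64 to 0.008 μg/mL. […] Clinical isolates tested as several strains per group; racemic GP-1 served as positive control; values given as MIC ranges.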

[3] = test system: Pseudomonas aeruginosa; experiment: Antibacterial activity against IMP4-producing multidrug resistant Pseudomonas aeruginosa assessed as reduction in bacterial growth incubated for 18 to 20 hrs by CLSI based microdilution method; format: functional; settings: time 18-20 hrs; procedure, shortened: as §2
[4] = test system: Klebsiella pneumoniae; experiment: Antibacterial activity agains wild type Klebsiella pneumoniae ATCC BAA-2470 assessed as reduction in bacterial growth incubated for 18 to 20 hrs by CLSI based microdilution method; format: functional; settings: time 18-20 hrs; procedure, shortened: as §2
[5] = target: hERG (KCNH2) potassium channel (Homo sapiens, UniProt Q12809); experiment: Inhibition of hERG potassium channel assessed as maximum inhibition rate at 40 uM at -80 mV holding potential incubated for 120 seconds by whole cell-automated voltage clamp analysis assay relative to control; format: toxicity; settings: time 120 sec
hERG (KCNH2) potassium channel, sequence (Q12809 whole entry): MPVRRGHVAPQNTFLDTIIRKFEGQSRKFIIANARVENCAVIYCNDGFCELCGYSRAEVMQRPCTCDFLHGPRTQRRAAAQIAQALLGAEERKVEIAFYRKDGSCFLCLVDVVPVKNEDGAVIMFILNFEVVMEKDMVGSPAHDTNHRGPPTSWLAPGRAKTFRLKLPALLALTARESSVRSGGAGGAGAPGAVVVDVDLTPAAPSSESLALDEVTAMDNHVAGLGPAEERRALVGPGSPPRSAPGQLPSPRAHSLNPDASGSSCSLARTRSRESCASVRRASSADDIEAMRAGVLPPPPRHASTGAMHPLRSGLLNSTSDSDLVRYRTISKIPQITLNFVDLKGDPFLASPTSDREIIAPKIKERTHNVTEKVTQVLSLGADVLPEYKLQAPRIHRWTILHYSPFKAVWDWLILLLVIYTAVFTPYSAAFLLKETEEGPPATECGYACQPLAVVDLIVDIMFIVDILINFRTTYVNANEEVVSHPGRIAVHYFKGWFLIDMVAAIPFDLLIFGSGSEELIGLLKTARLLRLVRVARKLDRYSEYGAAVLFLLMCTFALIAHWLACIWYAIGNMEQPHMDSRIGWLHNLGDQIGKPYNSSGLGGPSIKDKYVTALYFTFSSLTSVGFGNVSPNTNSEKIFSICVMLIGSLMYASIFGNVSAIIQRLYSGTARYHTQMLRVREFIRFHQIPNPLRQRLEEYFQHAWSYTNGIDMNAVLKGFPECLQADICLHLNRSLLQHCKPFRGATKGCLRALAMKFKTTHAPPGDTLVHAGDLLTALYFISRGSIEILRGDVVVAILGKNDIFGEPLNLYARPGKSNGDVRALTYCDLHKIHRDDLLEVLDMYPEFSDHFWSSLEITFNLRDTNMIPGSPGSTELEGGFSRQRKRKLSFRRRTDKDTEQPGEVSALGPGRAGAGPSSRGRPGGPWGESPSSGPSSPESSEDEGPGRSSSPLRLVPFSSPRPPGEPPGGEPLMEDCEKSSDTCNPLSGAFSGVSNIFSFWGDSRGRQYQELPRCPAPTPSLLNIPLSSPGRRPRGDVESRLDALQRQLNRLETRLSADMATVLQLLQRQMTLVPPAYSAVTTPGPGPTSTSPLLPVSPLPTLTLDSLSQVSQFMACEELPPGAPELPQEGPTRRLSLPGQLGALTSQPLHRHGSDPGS
Procedure, shortened: (§3)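 Automated whole-cell patch clamp, holding potential −80 mV. Voltage protocol applied every 20 s. Baseline set with external solution containing 0.1% DMSO and stabilised 3 min. Compound applied until steady state, at least 3 min, then washout. Maximum tested concentration 40 μM, or 3 μM for cisapride as positive control.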

[6] = test system: Escherichia coli; experiment: Antibacterial activity against ESBL-producing multidrug resistant Escherichia coli assessed as reduction in bacterial growth incubated for 18 to 20 hrs by CLSI based microdilution method; format: functional; settings: time 18-20 hrs; procedure, shortened: as §2
[7] = test system: Staphylococcus aureus; experiment: Antibacterial activity against methicillin-resistant Staphylococcus aureus strains 15 1 to 4 assessed as reduction in bacterial growth incubated for 18 to 20 hrs by CLSI based microdilution method; format: functional; settings: time 18-20 hrs; procedure, shortened: as §2
[8] = Cytotoxicity against human HEK293 cells assessed as cell viability measured for 48 hrs by CCK-8 assay; format: toxicity, cell-based
Procedure, shortened: (§4)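 Cells seeded at 1 × 10⁴ per well and grown for 48 h. Then exposed to test articles at 1–200 μM for another 48 h (n = 6). Viability by CCK-8 added for 2 h, absorbance read at 450 nm. CC50 calculated and reported as the mean.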

[9] = test system: Staphylococcus aureus; experiment: Antibacterial activity against methicillin-sensitive Staphylococcus aureus strains 15 1 to 4 assessed as reduction in bacterial growth incubated for 18 to 20 hrs by CLSI based microdilution method; format: functional; settings: time 18-20 hrs; procedure, shortened: as §2
[10] = test system: Pseudomonas aeruginosa; experiment: Antibacterial activity against wild type Pseudomonas aeruginosa ATCC 27853 assessed as reduction in bacterial growth incubated for 18 to 20 hrs by CLSI based microdilution method; format: functional; settings: time 18-20 hrs; procedure, shortened: as §1
[11] = test system: Klebsiella pneumoniae; experiment: Antibacterial activity agains wild type Klebsiella pneumoniae ATCC BAA-1705 assessed as reduction in bacterial growth incubated for 18 to 20 hrs by CLSI based microdilution method; format: functional; settings: time 18-20 hrs; procedure, shortened: as §1
[12] = test system: Klebsiella pneumoniae; experiment: Antibacterial activity against KPC2-producing multidrug resistant Klebsiella pneumoniae assessed as reduction in bacterial growth incubated for 18 to 20 hrs by CLSI based microdilution method; format: functional; settings: time 18-20 hrs; procedure, shortened: as §2
[13] = test system: Escherichia coli; experiment: Antibacterial activity against multidrug resistant wild type Escherichia coli ATCC BAA-2340 assessed as reduction in bacterial growth incubated for 18 to 20 hrs by CLSI based microdilution method; format: functional; settings: time 18-20 hrs; procedure, shortened: as §2
[14] = test system: Acinetobacter baumannii; experiment: Antibacterial activity against wild type Acinetobacter baumannii NCTC 13304 assessed as reduction in bacterial growth incubated for 18 to 20 hrs by CLSI based microdilution method; format: functional; settings: time 18-20 hrs; procedure, shortened: as §2
[15] = test system: Acinetobacter baumannii; experiment: Antibacterial activity agains OXA23-producing multidrug resistant Acinetobacter baumannii assessed as reduction in bacterial growth incubated for 18 to 20 hrs by CLSI based microdilution method; format: functional; settings: time 18-20 hrs; procedure, shortened: as §2
[16] = target: Voltage-gated inwardly rectifying potassium channel KCNH2 (Homo sapiens, UniProt Q12809); experiment: Inhibition of hERG potassium channel assessed as […] at -80 mV holding potential incubated for 120 seconds by whole cell-automated voltage clamp analysis assay; format: toxicity; procedure, shortened: as §3
Voltage-gated inwardly rectifying potassium channel KCNH2, sequence (Q12809 whole entry): as above

[17] = test system: Escherichia coli; experiment: Antibacterial activity against multidrug resistant wild type Escherichia coli NCTC 13353 assessed as reduction in bacterial growth incubated for 18 to 20 hrs by CLSI based microdilution method; format: functional; settings: time 18-20 hrs; procedure, shortened: as §2
[18] = Cytotoxicity against human L02 cells assessed as cell viability measured for 48 hrs by CCK-8 assay; format: toxicity, cell-based; procedure, shortened: as §4
[19] = test system: Escherichia coli; experiment: Antibacterial activity against Escherichia coli ATCC 35218 strains 15 1 to 3 assessed as reduction in bacterial growth incubated for 18 to 20 hrs by CLSI based microdilution method; format: functional; settings: time 18-20 hrs; procedure, shortened: as §1
[20] = test system: Pseudomonas aeruginosa; experiment: Antibacterial activity against multidrug resistant Pseudomonas aeruginosa strains 15 1 to 3 assessed as reduction in bacterial growth incubated for 18 to 20 hrs by CLSI based microdilution method; format: functional; settings: time 18-20 hrs; procedure, shortened: as §2
[21] = Clearance in Sprague-Dawley rat at 20 mg/kg, iv measured upto 24 hrs by LC-MS/MS analysis; format: ADME, organism-based; settings: in vivo
Procedure, shortened: (§5)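 Male Sprague-Dawley rats, n = 3 per group, single intravenous dose. For 4 mg/kg: 180–280 g rats, vehicle 5% DMSO + 5% EtOH + 40% PEG300 + 50% saline, blood from the retrobulbar vein at 0.05–24 h. For 5 and 20 mg/kg: 180–300 g rats, vehicle 5% DMSO + 5% solutol + 90% saline, sampled at 0.083–24 h. Plasma quantified by LC/MS/MS. Parameters from mean plasma concentration by noncompartmental analysis; values are mean ± standard deviation.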

[22] = test system: Acinetobacter baumannii; experiment: Bactericidal activity against OXA23-producing multidrug resistant Acinetobacter baumannii infected in dosed kunming mouse at 30 mg/kg, iv measured after 24 hrs; format: functional, organism-based
Procedure, shortened: (§6)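 Neutropenic thigh model in Kunming mice (18−22 g, half male/half female; 8 per dosed group, 13 vehicle). Cyclophosphamide given ip 4 days (150 mg/kg) and 1 day (100 mg/kg) before infection. Right posterior thigh injected im with 0.1 mL of 10⁷ cfu/mL OXA-23 MDR A. baumannii clinical isolate. Iv tail dosing at 10, 20, 30 mg/kg 2 h post-infection; levofloxacin 30 mg/kg iv; saline vehicle. Thighs homogenised in saline for cfu after 24 h.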

[23] = MRT in Sprague-Dawley rat at 5 mg/kg, iv measured upto 24 hrs by LC-MS/MS analysis; format: ADME, organism-based; settings: in vivo; procedure, shortened: as §5
[24] = Metabolic stability in rat liver microsome assessed as metabolic bioavailability at 0.1 uM in presence of NADPH incubated upto 60 mins by LC-MS/MS analysis; format: ADME; settings: liver microsomes
Procedure, shortened: (§7)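 Compound at 0.1 μM final, in 0.01% DMSO with 0.005% BSA. Incubated with rat or human liver microsomes at 0.33 mg/mL in 0.1 M Tris-HCl, pH 7.4, with 5 mM MgCl₂ and 1 mM NADPH, at 37 °C. Samples at 0, 7, 17, 30 and 60 min quenched with cold methanol and analysed by LC-MS/MS. Half-life, Cl_int and MF% derived as previously described.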

[25] = Metabolic stability in human liver microsome assessed as intrinsic clearance at 0.1 uM in presence of NADPH incubated upto 60 mins by LC-MS/MS analysis; format: ADME; settings: microsomes, 1 h; procedure, shortened: as §7
[26] = Volume of distribution at the steady state in Sprague-Dawley rat at 5 mg/kg, iv measured upto 24 hrs by LC-MS/MS analysis; format: ADME, organism-based; settings: in vivo, read-out: Vdss; procedure, shortened: as §5
[27] = Elimination half life in Sprague-Dawley rat at 20 mg/kg, iv measured upto 24 hrs by LC-MS/MS analysis; format: ADME, organism-based; settings: in vivo, read-out: beta t1/2 (converted); procedure, shortened: as §5
[28] = test system: Acinetobacter baumannii; experiment: Antibacterial activity against OXA23-producing multidrug resistant Acinetobacter baumannii infected in iv dosed kunming mouse measured after 24 hrs; format: functional, organism-based; settings: dose 10-30 mg/kg, DDE = dose-dependent effect; procedure, shortened: as §6
[29] = Metabolic stability in rat liver microsome assessed as elimination half life at 0.1 uM in presence of NADPH incubated upto 60 mins by LC-MS/MS analysis; format: ADME; settings: liver microsomes, read-out: beta t1/2; procedure, shortened: as §7
[30] = Clearance in Sprague-Dawley rat at 5 mg/kg, iv measured upto 24 hrs by LC-MS/MS analysis; format: ADME, organism-based; settings: in vivo; procedure, shortened: as §5
[31] = Elimination half life in Sprague-Dawley rat at 5 mg/kg, iv measured upto 24 hrs by LC-MS/MS analysis; format: ADME, organism-based; settings: in vivo, read-out: beta t1/2 (converted); procedure, shortened: as §5
[32] = AUC (0 to infinity) in Sprague-Dawley rat at 20 mg/kg, iv measured upto 24 hrs by LC-MS/MS analysis; format: ADME, organism-based; design: dose 20 mg/kg, time < 24 hrs, route iv; settings: in vivo; procedure, shortened: as §5
[33] = Metabolic stability in human liver microsome assessed as metabolic bioavailability at 0.1 uM in presence of NADPH incubated upto 60 mins by LC-MS/MS analysis; format: ADME; settings: liver microsomes; procedure, shortened: as §7
[34] = MRT in Sprague-Dawley rat at 20 mg/kg, iv measured upto 24 hrs by LC-MS/MS analysis; format: ADME, organism-based; settings: in vivo; procedure, shortened: as §5
[35] = Metabolic stability in rat liver microsome assessed as intrinsic clearance at 0.1 uM in presence of NADPH incubated upto 60 mins by LC-MS/MS analysis; format: ADME; settings: microsomes, 1 h; procedure, shortened: as §7
[36] = Metabolic stability in human liver microsome assessed as elimination half life at 0.1 uM in presence of NADPH incubated upto 60 mins by LC-MS/MS analysis; format: ADME; settings: liver microsomes, read-out: beta t1/2; procedure, shortened: as §7
[37] = Volume of distribution at the steady state in Sprague-Dawley rat at 20 mg/kg, iv measured upto 24 hrs by LC-MS/MS analysis; format: ADME, organism-based; settings: in vivo, read-out: Vdss; procedure, shortened: as §5
[38] = AUC (0 to infinity) in Sprague-Dawley rat at 5 mg/kg, iv measured upto 24 hrs by LC-MS/MS analysis; format: ADME, organism-based; design: time < 24 hrs, dose 5 mg/kg, route iv; settings: in vivo; procedure, shortened: as §5

Structure (SMILES) | MIC [3] | MIC [4] | inhibition at 2 min, 40 µM [5] | MIC [6] | CC50 at 48 h [8] | MIC [10] | MIC [11] | MIC [12] | MIC [13] | MIC [14] | MIC [15] | IC50 [16] | MIC [17] | CC50 at 48 h [18] | other results
CNc1cc(F)cc2c1[nH]c1nc(Oc3cnc(C)nc3)nc(N3CC4CCNC4C3)c12 (racemic) | 16 µg/mL (≈ 36.8 µM) | 1 µg/mL (≈ 2.3 µM) | 70.5% | 0.5 µg/mL (≈ 1.15 µM) | 21.8 µM | 4 µg/mL (≈ 9.21 µM) | 4 µg/mL (≈ 9.21 µM) | 2 µg/mL (≈ 4.6 µM) | 0.5 µg/mL (≈ 1.15 µM) | 0.25 µg/mL (≈ 0.575 µM) | 0.5 µg/mL (≈ 1.15 µM) | 12.3 µM | 0.25 µg/mL (≈ 0.575 µM) | 24 µM | MIC [1]: 0.25 µg/mL (≈ 0.575 µM); MIC [2]: < 0.008 µg/mL; MIC [7]: 0.015 µg/mL (≈ 0.0345 µM); MIC [9]: < 0.008 µg/mL; MIC [19]: 0.06 µg/mL (≈ 0.138 µM); MIC [20]: 0.5 µg/mL (≈ 1.15 µM)
CNc1cc(F)cc2c1[nH]c1nc(Oc3cnc(C)nc3)nc(N3CC(=C(C)[C@@H](C)N)C3)c12 | 4 µg/mL (≈ 8.92 µM) | 2 µg/mL (≈ 4.46 µM) | 18.3% | 0.5 µg/mL (≈ 1.11 µM) | 19 µM | 2 µg/mL (≈ 4.46 µM) | 4 µg/mL (≈ 8.92 µM) | 2 µg/mL (≈ 4.46 µM) | 0.5 µg/mL (≈ 1.11 µM) | 0.25 µg/mL (≈ 0.557 µM) | 0.25 µg/mL (≈ 0.557 µM) | > 40 µM | 0.125 µg/mL (≈ 0.279 µM) | 16 µM | clearance [21]: 57.7 mL/min/kg; Activity [22]: Active; MRT [23]: 7.8 h; Fh at 1 h, 0.1 µM [24]: 15%; CLH [25]: 28.4 mL/min/g; Vd [26]: 35.7 L/kg; half-life [27]: 5.9 h; Activity [28]: Dde; half-life at 0.1 µM [29]: 8.3 min; clearance [30]: 76.6 mL/min/kg; half-life [31]: 8.5 h; AUC(0-inf) [32]: 5790 ng·h/mL; Fh at 1 h, 0.1 µM [33]: 40.8%; MRT [34]: 3.1 h; CLH [35]: 252 mL/min/g; half-life at 0.1 µM [36]: 1.23 h; Vd [37]: 10.8 L/kg; AUC(0-inf) [38]: 1100 ng·h/mL
